Assay results from ChEMBL document CHEMBL1144505, “Synthesis, analytical behaviour and biological evaluation of new 4-substituted pyrrolo[1,2-a]quinoxalines as antileishmanial agents” (Bioorg Med Chem, 2007).

Legend:
Leishmania amazonensis = experiment: Antileishmanial activity against Leishmania amazonensis MHOM/BR/1987/BA promastigotes by MTT assay after 1 to 2 days; type: functional, organism-based
Procedure, shortened: (§1)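 Promastigotes harvested at stationary growth phase (10⁶/ml), washed and incubated with compounds in culture medium. Viability was read by MTT reduction to formazan, with detergent lysis and absorbance at 570 nm; in some experiments parasites were instead counted under microscope. […] Values are means of three independent experiments.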

[1] = Selectivity index, ratio of IC50 for phytohemagglutininin-activated-PBMC to IC50 for Leishmania infantum clone MCAN/GR/82/LEM497 promastigotes; type: functional
Procedure, shortened: (§2)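 Selectivity index is the IC50 on PHA-activated PBMC divided by the IC50 against the L. amazonensis or L. infantum promastigotes.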

[2] = Selectivity index, ratio of IC50 for phytohemagglutininin-activated-PBMC to IC50 for Leishmania amazonensis MHOM/BR/1987/BA promastigotes; type: functional; procedure, shortened: as §2
[3] = Partition coefficient, log D at pH 7.4; details: octanol/water
PBMC [4] = experiment: Cytotoxicity against human PBMC by MTT assay after 3 to 4 days; type: cell-based
Procedure, shortened: (§3)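 Freshly isolated PBMC from healthy volunteers were prepared on a Ficoll gradient and cultured in medium alone or stimulated with PHA (5 µg/ml). Compounds were added, and after 3–4 days cells were harvested, washed and counted by trypan blue exclusion; in some experiments MTT was used instead. IC50 was obtained by linear regression, and the maximum tolerated concentration was also assessed.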

Leishmania infantum = experiment: Antileishmanial activity against Leishmania infantum clone MCAN/GR/82/LEM497 promastigotes by MTT assay after 1 to 2 days; type: functional, organism-based; procedure, shortened: as §1
PBMC [5] = experiment: Cytotoxicity against human phytohemagglutininin-activated-PBMC by MTT assay after 3 to 4 days; type: cell-based; procedure, shortened: as §3

Row | logD [3] | Compound | IC50 (Leishmania amazonensis) | Ratio IC50 [1] | Ratio IC50 [2] | IC50 (PBMC [4]) | IC50 (Leishmania infantum) | IC50 (PBMC [5])
1 | 4.04 | CCCCCc1nc2ccccc2n2cccc12 | > 50 µM | <1 | <1 | > 100 µM | > 50 µM | 30 µM
2 | 3.35 | CCCc1nc2ccccc2n2cccc12 | > 50 µM |  |  | > 100 µM | > 50 µM | 100 µM
3 | 2.55 | C[C@H]1O[C@H]1c1nc2ccccc2n2cccc12 (relative stereo) | > 50 µM |  |  | > 100 µM | > 50 µM | > 100 µM
4 | 4.12 | C1=C(c2nc3ccccc3n3cccc23)CCCC1 | > 50 µM |  |  | > 100 µM | > 50 µM | > 100 µM
5 | 2.97 | COc1ccc(CCc2nc3ccccc3n3cccc23)cc1OC | 30 µM |  | >3.3 | > 100 µM | > 50 µM | > 100 µM
6 | 3.84 | c1ccc2c(c1)nc(CCc1ccc3c(c1)OCO3)c1cccn12 | 7 µM |  | 9.3 | > 100 µM | > 50 µM | 65 µM
7 | 3.6 | c1ccc(-c2nc3ccccc3n3cccc23)cc1 | > 50 µM |  |  | > 100 µM | > 50 µM | > 100 µM
8 | 3.08 | C=Cc1nc2ccccc2n2cccc12 | 3 µM | 2 | 0.3 | 3 µM | 0.5 µM | 1 µM
9 | 3.4 | CCCc1nc2cc(OC)ccc2n2cccc12 | > 50 µM |  |  | > 100 µM | > 50 µM | 90 µM
10 | 4.44 | CCC/C=C/c1nc2ccccc2n2cccc12 | 5 µM | 7.4 | 10.4 | 70 µM | 7 µM | 52 µM
11 | 2.61 | C[C@@H]1O[C@H]1c1nc2ccccc2n2cccc12 (relative stereo) | > 50 µM |  |  | > 100 µM | > 50 µM | > 100 µM
12 | 4.84 | C(=C\c1nc2ccccc2n2cccc12)/c1ccccc1 | 35 µM |  | >2.9 | > 100 µM | > 50 µM | > 100 µM

The remaining lines, values behind:

Row | Compound | logD [3] | IC50 (Leishmania amazonensis) | Ratio IC50 [1] | Ratio IC50 [2] | IC50 (PBMC [4]) | IC50 (Leishmania infantum) | IC50 (PBMC [5])
13 | CCCCC#Cc1nc2ccccc2n2cccc12 | 4.36 | 18 µM | 1 | 1.4 | 50 µM | 25 µM | 25 µM
14 | CCC/C=C/c1nc2cc(OC)ccc2n2cccc12 | 4.52 | 6 µM | 40 | 6.7 | 60 µM | 1 µM | 40 µM
15 | C/C=C/c1ccc2ccccc2n1 [CHIMANINE B] | 2.23 | 5 µM | 6 | 8.4 | 43 µM | 7 µM | 42 µM
16 | COc1ccc2c(c1)nc(/C=C/c1ccccc1)c1cccn12 |  | 36 µM |  |  | > 100 µM | 5 µM | > 100 µM
17 | C[C@@H]1[C@H](O)[C@@H](C)/C=C/C=C/C=C/C=C/C=C/C=C/C=C/[C@H](O[C@@H]2O[C@H](C)[C@@H](O)[C@H](N)[C@@H]2O)C[C@@H]2O[C@](O)(C[C@@H](O)C[C@@H](O)[C@H](O)CC[C@@H](O)C[C@@H](O)CC(=O)O[C@H]1C)C[C@H](O)[C@H]2C(=O)O [AMPHOTERICIN B] |  | 1 µM | 106.6 | 96 | > 100 µM | 0.9 µM | 96 µM
18 | CCCCCc1nc2cc(OC)ccc2n2cccc12 | 4.38 | > 50 µM | <1 | <1 | 66 µM | > 50 µM | 45 µM
19 | C/C=C/c1nc2cc(OC)ccc2n2cccc12 | 3.47 | 7 µM | 2.5 | 0.7 | 5 µM | 2 µM | 5 µM
20 | C/C=C/c1nc2ccc(OC)cc2n2cccc12 | 3.48 | 1 µM | 10 | 5 | 7 µM | 0.5 µM | 5 µM
21 | C/C=C\c1nc2ccccc2n2cccc12 | 3.3 | 4 µM | 7.5 | 1.5 | 8 µM | 0.8 µM | 6 µM
22 | CCCCC#Cc1nc2cc(OC)ccc2n2cccc12 | 4.35 | 3 µM | 0.7 | 1.7 | 6 µM | 7 µM | 5 µM
23 | CCC/C=C/c1nc2ccc(OC)cc2n2cccc12 | 4.3 | 4 µM | 12 | 7.5 | 55 µM | 2.5 µM | 30 µM
24 | C/C=C/c1nc2ccccc2n2cccc12 | 3.44 | 0.5 µM | 7.1 | 10 | 6 µM | 0.7 µM | 5 µM
